Experimental data: ChEMBL document CHEMBL4706580, “4-Amino-1,2,4-triazole-3-thione-derived Schiff bases as metallo-β-lactamase inhibitors” (Eur J Med Chem, 2020)
The source made the active and inactive calls. No cut-off for these calls is given here.

Key:
[1] = Binding affinity to beta-lactamase VIM-2 expressed in Escherichia coli BL21(DE3) assessed as association constant at 25 degC by isothermal titration calorimetry
Outline: (§1)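 VIM-2 (19 μM) in 10 mM HEPES-NaOH, 0.15 M NaCl, 50 μM ZnSO4, pH 7.5, DMSO matched to ligand (1-2% final). One 0.5 μl then 19 × 2 μl injections of compound (200-400 μM), 150 s apart, 25 °C. Buffer dilution heats subtracted; nonlinear least-squares fit for n, Ka, ΔH; compound concentration adjusted in fitting so n ≈ 1.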

[2] = Binding affinity to beta-lactamase VIM-2 expressed in Escherichia coli BL21(DE3) assessed as dissociation constant at 25 degC by isothermal titration calorimetry; outline: as §1
[3] = Binding affinity to beta-lactamase VIM-2 expressed in Escherichia coli BL21(DE3) assessed as change in entropy at 25 degC by isothermal titration calorimetry; outline: as §1
[4] = Inhibition of beta-lactamase VIM-2 (unknown origin) expressed in Escherichia coli LZ2310 assessed as potentiation of cefoxitin antibacterial activity by measuring cefoxitin induced diameter of inhibition zone at 40 uM incubated for 18 hrs by disk diffusion method (reference value: 14 mm)
Outline: (§2)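 Efflux-deficient E. coli LZ2310 (NorE, MdfA, AcrA knocked out) carrying pLB-II with the cloned MBL gene. Mueller-Hinton, CLSI disk diffusion; antibiotic disks (30 µg cefoxitin for VIM-2, 10 µg ampicillin for VIM-4, 30 µg ceftazidime for NDM-1/IMP-1) loaded with inhibitor in DMSO (≤15 µL). Zone diameter after 18 h, 35 ± 1 °C; DMSO and 220 µg EDTA controls. Triplicate.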

[5] = Binding affinity to beta-lactamase VIM-2 expressed in Escherichia coli BL21(DE3) assessed as Gibbs free energy at 25 degC by isothermal titration calorimetry; outline: as §1
[6] = Binding affinity to beta-lactamase VIM-2 expressed in Escherichia coli BL21(DE3) assessed as change in enthalpy at 25 degC by isothermal titration calorimetry; outline: as §1
[7] = Inhibition of beta-lactamase CphA (unknown origin) expressed in Escherichia coli BL21(DE3) using imipenem as substrate by measuring substrate hydrolysis by spectrophotometric analysis
Outline: (§3)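 Enzyme 0.2–0.8 nM in 15 mM cacodylate pH 6.5, no added zinc, pre-incubated 30 min at 21 °C with inhibitor (100 μM screen). Imipenem substrate added from 10 mM stock; hydrolysis at 300 nm, 30 °C. Residual activity vs three uninhibited samples; Ki (1–100 μM inhibitor) by Hanes linearization, competitive model. Triplicate.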

[8] = Inhibition of beta-lactamase IMP-1 (unknown origin) expressed in Escherichia coli BL21(DE3) using imipenem as substrate by measuring substrate hydrolysis at 200 uM by spectrophotometric analysis
Outline: (§4)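 Purified enzyme (overproduced in E. coli BL21(DE3), pET-9a; ion-exchange and gel filtration), 1-70 nM final. Reporter substrate 150 μM imipenem, read at 300 nm, 30 °C, 50 mM HEPES pH 7.5. Single-point screen at 100 or 200 μM; Ki from v0/vi vs [I] (0.5–1,000 μM final) assuming competitive inhibition, or Dixon plot. Triplicate.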

[9] = Inhibition of beta-lactamase IMP-1 (unknown origin) expressed in Escherichia coli BL21(DE3) using imipenem as substrate by measuring substrate hydrolysis at 100 uM by spectrophotometric analysis; outline: as §4
[10] = Inhibition of beta-lactamase NDM1 (unknown origin) expressed in Escherichia coli BL21(DE3) using cefotaxime/nitrocefin as substrate by measuring substrate hydrolysis by spectrophotometric analysis
Outline: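 His-tagged enzyme from E. coli BL21(DE3) pET-15b, affinity-purified, 1-70 nM final. Reporter substrate 120 μM cefotaxime (260 nm) or 100 μM nitrocefin (482 nm), 30 °C, 50 mM HEPES pH 7.5. Inhibitor 0.5–1,000 μM final; competitive Ki from v0/vi vs [I] slope or Dixon plot. Triplicate.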

[11] = Inhibition of beta-lactamase VIM2 (unknown origin) expressed in Escherichia coli BL21(DE3) using imipenem as substrate by measuring substrate hydrolysis by spectrophotometric analysis; outline: as §4
[12] = Inhibition of beta-lactamase VIM4 (unknown origin) expressed in Escherichia coli BL21(DE3) using imipenem as substrate by measuring substrate hydrolysis by spectrophotometric analysis; outline: as §4
[13] = Inhibition of beta-lactamase L1 (unknown origin) expressed in Escherichia coli BL21(DE3) using nitrocefin as substrate by measuring substrate hydrolysis preincubated for 30 mins by spectrophotometric analysis
Outline: (§5)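 Enzyme 0.2–0.8 nM in 25 mM HEPES pH 7.5 with 50 μM ZnCl2 final, pre-incubated 30 min at 21 °C with inhibitor (100 μM screen). Nitrocefin 100 μM final, read at 482 nm, 30 °C. Residual activity vs three uninhibited samples; Ki (1–100 μM inhibitor) from Hanes linearization, competitive model. Triplicate.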

[14] = molecular target: Hydroxyacylglutathione hydrolase (Homo sapiens); assay: Inhibition of human Glyoxalase II expressed in Escherichia coli BL21 (DE3)
[15] = Inhibition of beta-lactamase IMP-1 (unknown origin) expressed in Escherichia coli BL21(DE3) using imipenem as substrate by measuring substrate hydrolysis by spectrophotometric analysis; outline: as §4
[16] = Inhibition of beta-lactamase NDM-1 (unknown origin) expressed in Escherichia coli LZ2310 assessed as potentiation of ceftazidime antibacterial activity by measuring ceftazidime induced diameter of inhibition zone at 80 uM incubated for 18 hrs by disk diffusion method (reference value: 15 mm); outline: as §2
[17] = Inhibition of beta-lactamase VIM2 (unknown origin) expressed in Escherichia coli BL21(DE3) using imipenem as substrate by measuring substrate hydrolysis at 100 uM by spectrophotometric analysis; outline: as §4
[18] = Inhibition of beta-lactamase VIM4 (unknown origin) expressed in Escherichia coli BL21(DE3) using imipenem as substrate by measuring substrate hydrolysis at 100 uM by spectrophotometric analysis; outline: as §4
[19] = Inhibition of beta-lactamase L1 (unknown origin) expressed in Escherichia coli BL21(DE3) using nitrocefin as substrate by measuring substrate hydrolysis at 100 uM preincubated for 30 mins by spectrophotometric analysis; outline: as §5
[20] = tested on: Escherichia coli; assay: Synergistic antibacterial activity against NDM-1 producing Escherichia coli assessed as MIC of imipenem at 32 ug/ml by broth microdilution method; format: functional; conditions: dose 32 µg/ml
[21] = tested on: Escherichia coli; assay: Synergistic antibacterial activity against NDM-1 producing Escherichia coli assessed as MIC of meropenem at 32 ug/ml by broth microdilution method; format: functional; conditions: dose 32 µg/ml
[22] = tested on: Escherichia coli; assay: Synergistic antibacterial activity against NDM-1 producing Escherichia coli assessed as MIC of ceftazidime at 32 ug/ml by broth microdilution method; format: functional; conditions: dose 32 µg/ml
[23] = tested on: Escherichia coli; assay: Synergistic antibacterial activity against NDM-1 producing Escherichia coli assessed ass MIC of ceftazidime/avibactam at 32 ug/ml by broth microdilution method; format: functional; conditions: dose 32 µg/ml
Outline: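 MIC of ceftazidime-avibactam (avibactam fixed at 4 µg/mL) by CLSI broth microdilution in Mueller-Hinton broth. Used the NDM-1-producing multidrug-resistant E. coli clinical isolate SI-001M at 5 × 10⁴ CFU/well, with and without inhibitor at a fixed 32 µg/ml. No colistin added. Triplicate determinations.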

[24] = tested on: Escherichia coli; assay: Antibacterial activity against NDM-1 producing Escherichia coli in presence of colistin by broth microdilution method.; format: functional
[25] = Inhibition of beta-lactamase L1 (unknown origin) expressed in Escherichia coli BL21(DE3) using nitrocefin as substrate by measuring substrate hydrolysis at 200 uM preincubated for 30 mins by spectrophotometric analysis
[26] = Inhibition of beta-lactamase VIM4 (unknown origin) expressed in Escherichia coli BL21(DE3) using imipenem as substrate by measuring substrate hydrolysis at 200 uM by spectrophotometric analysis; outline: as §4
[27] = Inhibition of beta-lactamase VIM2 (unknown origin) expressed in Escherichia coli BL21(DE3) using imipenem as substrate by measuring substrate hydrolysis at 200 uM by spectrophotometric analysis; outline: as §4
[28] = Inhibition of beta-lactamase CphA (unknown origin) expressed in Escherichia coli BL21(DE3) using imipenem as substrate by measuring substrate hydrolysis at 100 uM by spectrophotometric analysis; outline: as §3
[29] = Inhibition of beta-lactamase NDM-1 (unknown origin) expressed in Escherichia coli LZ2310 assessed as potentiation of ceftazidime antibacterial activity by measuring ceftazidime induced diameter of inhibition zone at 40 uM incubated for 18 hrs by disk diffusion method (reference value: 15 mm); outline: as §2
[30] = Inhibition of beta-lactamase IMP-1 (unknown origin) expressed in Escherichia coli LZ2310 assessed as potentiation of ceftazidime antibacterial activity by measuring ceftazidime induced diameter of inhibition zone at 40 uM incubated for 18 hrs by disk diffusion method (reference value: 9 mm); outline: as §2
[31] = Inhibition of beta-lactamase CphA (unknown origin) expressed in Escherichia coli BL21(DE3) using imipenem as substrate by measuring substrate hydrolysis at 200 uM by spectrophotometric analysis

Ka [1] | -TdeltaS [3] | inhibition zone (IZ) [4] | deltaG [5] | deltaH [6] | inhibition [8] | inhibition [9] | IC50 [14] | inhibition zone (IZ) [16] | inhibition [17] | inhibition [19] | inhibition [27] | SMILES | Kd [2] | Ki [10] | Ki [11] | Ki [12] | Ki [13] | Ki [15] | other results
1.9 10^6/M | 4.9 kcal/mol | 20 mm | -8.5 kcal/mol | -3.6 kcal/mol | inactive | inactive | 25.5 µM | – | – | – | – | O=C(O)c1ccccc1/C=N/n1c(-c2ccccc2)n[nH]c1=S | 0.519 µM | 38 µM | 2.7 µM | 1.4 µM | 5 µM | – | Ki [7]: 58 µM
– | – | – | – | – | – | – | 23.4 µM | 15 mm | inactive | inactive | inactive | S=c1[nH]nc(-c2cccc(-c3ccccc3)c2)n1/N=C/c1ccc(OCc2ccccc2)cc1 | – | 1.8 µM | – | – | – | 9 µM | inhibition [18]: inactive; MIC [20]: 8 µg/mL; MIC [21]: 64 µg/mL; MIC [22]: > 256 µg/mL; MIC [23]: > 256 µg/mL; MIC [24]: > 256 µg/mL; inhibition [25]: inactive; inhibition [26]: inactive
– | – | – | – | – | inactive | inactive | – | 15 mm | inactive | 60% | inactive | O=C(O)c1ccccc1/C=N/n1c(-c2ccc(Cl)cc2)n[nH]c1=S | – | 7.6 µM | – | 7 µM | – | – | –
1.4 10^6/M | 5.1 kcal/mol | 15 mm | -8.4 kcal/mol | -3.3 kcal/mol | – | – | 13.2 µM | – | – | – | – | O=C(O)c1ccccc1/C=N/n1c(-c2ccc3ccccc3c2)n[nH]c1=S | 0.713 µM | 2.3 µM | 0.7 µM | 0.4 µM | 4.62 µM | 10.6 µM | inhibition [28]: inactive; inhibition zone (IZ) [29]: 15 mm; inhibition zone (IZ) [30]: 9 mm; inhibition [31]: inactive
